We go through 96 compounds from ChEMBL document CHEMBL4513216, “Probing the Open Global Health Chemical Diversity Library for Multistage-Active Starting Points for Next-Generation Antimalarials” (ACS Infect Dis, 2020).

The structures appear in SMILES notation.

A short description of the data set: Toxicity liver stage against HepG2, at 10uM. In kind it is cell-based. Set-up: test concentration 10 uM, cell line HepG2-A16-CD81EGFP. As to conditions: human, HepG2-A16-CD81EGFP cells; read-out: INHIBITION
The procedure, abridged:
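Uninfected HepG2-A16-CD81EGFP cells, 3 × 10^3 per well, 1536-well, plated on prespotted compound at 10 μM final, parasite-free screening media added to match infected plates; puromycin 10 μM positive, DMSO 0.5% negative; run in parallel with 48 h PbLuc assay at 37 °C, 5% CO2; viability by CellTiter-Glo luminescence, normalized to controls.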
As to `O=C(NCCN1CCOCC1)Nc1cc(F)ccc1-n1cccn1`, the cytotoxicity at 10 µM is -14.9%.
With `O=C(COCC1CC1)N1CCCC1c1nc(-c2ccccc2F)c[nH]1` (stereo unspecified) the figure was -0.025%; with `CCc1cc(N2CCN(c3cnccn3)CC2)n2nc(C)c(C)c2n1`, 6.71%.
With `c1cn(Cc2nnc(C3CCN(c4nccs4)CC3)n2C2CC2)cn1` the figure was -7.6%.
With `CC(=O)NCC(=O)N1CCN(C)c2ncccc2C1` the figure was -113%; with `COCCc1noc(CN2CCC3(CCCO3)CCC2=O)n1` (stereo unspecified), 5.35%; with `CCOCc1ncn2c1CN(S(=O)(=O)c1cccs1)CC2`, 0.719%.
`COCCN1CCC2(COCc3cnc(N4CCOCC4)nc32)C1` (stereo unspecified): the cytotoxicity at 10 µM is 11.6%.
With `COc1ccccc1CCN[C@@H]1c2ccccc2C2(CCNCC2)[C@H]1O` the figure was 5.79%.
For `CN(C)CC(=O)N1CCC2(CCN(Cc3ccccn3)C2=O)C1` (stereo unspecified), the cytotoxicity at 10 µM was 1.23%.
For `CN(C)S(=O)(=O)CCCN1CCc2c(ncn2C2CC2)C1`, the cytotoxicity at 10 µM was -10.5%.
The figure for `O=C(c1c2c(NCC3CC3)ncnc2n2ccccc12)N1CCCC1` is 9.31%.
With `Cn1c(SCc2noc(-c3ccsc3)n2)nnc1C1CCS(=O)(=O)C1` (stereo unspecified) the figure was 3.39%; with `COc1ccccc1OCC(=O)NS(=O)(=O)c1ccc(C)s1`, -12.7%.
With `Cc1ccc(OCCN(C)C(=O)CCCC(N)=O)c(C)c1` the figure was 1.47%; with `O=C(C1NCCc2[nH]cnc21)N1CCC2(C=Cc3ccccc32)CC1` (stereo unspecified), 5.19%; with `Cn1cc(C(=O)Nc2ccc(CC(=O)NC3CC3)cc2)nn1`, -7.42%.
As for `COCC(=O)N1CCN(C)CC(Cc2cc(N(C)C)ncn2)C1` (stereo unspecified), the cytotoxicity at 10 µM is -1.79%.
With `Cc1nc(CN2CCCC(C)(CO)C2)no1` (stereo unspecified) the figure was 5.89%; with `CC(=O)N[C@@H]1Cc2ccccc2[C@H]1Nc1nnc(C2CC2)o1`, -47.1%; with `CCNC(=O)CNC(=O)Nc1cccc(Cl)c1SC(F)F`, -1.76%.
On to `NC(=O)CN(C(=O)Cc1cccc(C(F)(F)F)c1)C1CCCC1`, for which the cytotoxicity at 10 µM was determined as 3.71%.
For `CCc1ccc(C(=O)NC2CCc3nc(C)cn3C2)o1` (stereo unspecified), the cytotoxicity at 10 µM is -8.45%.
The figure for `O=C(CCc1ccccc1Cl)NS(=O)(=O)c1ccc2c(c1)OCCO2` is -6.69%; for `Fc1ccc(OCCNC2CCN(Cc3ccccn3)CC2)c(F)c1` it is -3.26%.
The figure for `C[C@@H]1CN(c2nc3c(cc2C(N)=O)CCC3)C[C@]1(C)O` is -0.112%.
With `CSc1ncccc1C(=O)N1C[C@@H]2CC[C@H]1CN(CC(=O)N(C)C)C2` the figure was 2.9%; with `Cc1nccc(-c2cccc(NCC(=O)NCC(=O)N3CCCC3)c2)n1`, -9.18%.
Turning to `Cc1ccc2nc(CN(C)Cc3[nH]nc4c3CCC4)[nH]c2c1C`, the cytotoxicity at 10 µM is 2.74%.
The figure for `CC(=O)N1C[C@H]2C3(CCN(S(C)(=O)=O)CC3)CC[C@@]2(C(=O)N(C)C)C1` is -1.16%.
Regarding `Cc1ccc2[nH]c(C(=O)N3CCC4(CC3)C(=O)NCCN4C)nc2c1`, the cytotoxicity at 10 µM amounted to 1.43%.
With `CCC1CCCCN1C(=O)Cn1nc(-c2ccc(C)o2)cc(N)c1=O` (stereo unspecified) the figure was 3.27%.
For `c1coc(CNc2ncc3c(n2)C2(CCNC2)COC3)c1` (stereo unspecified), the cytotoxicity at 10 µM was 10.7%.
With `Cc1cc(CN2CC[C@H]3C[C@@H](c4nc(C5CC5)cs4)O[C@@H]3C2)no1` the figure was -104%; with `CC(C)(CN1CCCC1)CN1CCC(Cn2cc(C3CC3)nn2)CC1`, -12.2%.
The figure for `O=C(Cc1cccnc1)N1CCC(c2nnc(-c3ccccn3)o2)CC1` is 0.91%; for `CCn1c(CNC(=O)c2ccc(N(C)C)nc2)nc2ccccc21` it is 4.5%; for `O=C(NCCn1ccnc1)N1CCN(Cc2cccnc2)CC1` it is -4.64%.
With `CCc1ccc(CN2CCCn3c(nc(Cn4ccnc4)cc3=O)C2)o1` the figure was 4.29%; with `CC1CCN(C(=O)[C@H]2C[C@@H]3CCN(CC4CCOCC4)C[C@H]3O2)CC1`, 5.35%; with `CC(C)Cc1noc(C2CCN(C(=O)c3cccs3)CC2)n1`, 9.81%.
As for `Cc1ccc(N(CCC#N)C(=O)CN2CCCC2c2ccsc2)cc1C` (stereo unspecified), the cytotoxicity at 10 µM was -11.2%.
The figure for `CCCc1cc(CN(C)C2CC(C)(C)NC(C)(C)C2)n[nH]1` is -16.7%; for `Cc1ccc(CN(C)C(=O)CCNS(=O)(=O)c2cccnc2)cc1` it is -10.6%; for `C[C@]1(O)CN(Cc2cscn2)CC[C@@H]1Oc1cccc(F)c1` it is 7.08%.
With `CCN1CCN(Cc2nc(CC(C)C)no2)CC1` the figure was -23%; with `CCC(NC(=O)c1cc(CC(C)C)nn1C)c1cc(C)ccn1` (stereo unspecified), -138%; with `Cn1c(CO)cnc1SC1CCCN(c2ccccc2F)C1=O` (stereo unspecified), -4%.
For `O=S(=O)(CCCn1cncn1)Cc1ccccc1Cl`, the cytotoxicity at 10 µM is -5.91%.
With `Clc1snnc1CN1CCOC(CNc2cccnn2)C1` (stereo unspecified) the figure was -11%; with `Cc1nc(CN2CCN(Cc3cc4n(n3)CCNC4)CC2)cs1`, -3.25%.
The figure for `Cc1nc(N2CCN(C(=O)c3cccs3)CC2)cc(-n2cccc2)n1` is 1.01%.
With `Cc1nc(CCNC(=O)NC2CCCc3c2cnn3CCO)cs1` (stereo unspecified) the figure was 6.68%; with `Cc1cccc(S(=O)(=O)N2Cc3nccn3CC(CN(C)C)C2)c1` (stereo unspecified), -105%; with `COc1cc(C)c(-c2ccc(F)c3c2OC(CN)C3)cc1C` (stereo unspecified), 20.3%.
Consider `Cc1nc2c(C(=O)O)cccc2n1-c1ccc(C(=O)N2CCCC2)o1`, for which the cytotoxicity at 10 µM is -2.36%.
With `CCCn1nnc2c(sc3nc(N4CCOCC4)c4c(c32)CCC4)c1=O` the figure was 1.74%; with `CC(=O)N(C/C=C/c1ccccc1)CCO`, 4.64%.
With `Cc1occc1C(=O)N1CCc2c(CNc3ncccn3)cncc2C1` the figure was -83.1%; with `CN1CC(c2ccccc2)CC2(CCN(CC(=O)N(C)C)CC2)C1` (stereo unspecified), -12.5%.
With `COCCNC(=O)CCNC(=O)c1ccc(N2CCC(C)=N2)cc1` the figure was 2.07%.
On to `CN(C)C(=O)c1nnc2ccc(N3CCOCC3)cc2n1`, for which the cytotoxicity at 10 µM was 6.47%.
For the compound `CCCN1CC(NC(=O)Nc2nc(C)n(C(C)C)n2)CC1=O` (stereo unspecified), the cytotoxicity at 10 µM is -3.04%.
With `CCOc1ccccc1C(C(=O)O)N(C)Cc1cc(C)[nH]n1` (stereo unspecified) the figure was 9.34%; with `CCNc1ncc(C(=O)N[C@H](C(N)=O)c2ccccc2)cn1`, 10.6%; with `CNC(=O)c1nc(COc2c(C)occc2=O)no1`, 3.08%.
The figure for `CSCCc1c(-c2ccccc2)ncn1CC(C)(C)N1CCCC1` is -47.8%.
The figure for `CC(C)c1cccc(-n2cc(O)c(C(=O)O)n2)c1` is -4.49%.
`CC(C)n1nccc1NC(=O)NCCc1nc2ccc(F)cc2n1C`: the cytotoxicity at 10 µM was -7.85%.
With `CC(C)CN(Cc1ccc(-n2cncn2)cc1)Cc1ccccn1` the figure was 8.57%; with `Cn1c2ncccc2c(=O)n1CC(=O)Nc1ccc(F)c(F)c1`, 16.5%.
The figure for `O=C(Cn1nc2ccccc2n1)N1CCCC(O)(CO)C1` (stereo unspecified) is -6.66%; for `Cc1cc(C[C@@H]2CCC[C@H]2NCc2cccc(F)c2F)on1` it is -0.474%; for `Cc1cnc(N2C[C@@H]3CN(Cc4ccco4)CCC[C@]3(C(=O)O)C2)nc1` it is 7.25%.
The figure for `CSCC(C)NCc1ccc2[nH]c(C)c(C)c2c1` (stereo unspecified) is -0.369%; for `O=C(NCc1cccnc1N1CCCCC1)c1ccc2[nH]nnc2c1` it is -1.19%; for `Cc1cnc(C(=O)N2CCc3c(nc(-c4ccncc4)[nH]c3=O)C2)cn1` it is 8.62%.
Regarding `O=C(NCc1cc(C2CC2)n(C2CCCC2)n1)C1CC1`, the cytotoxicity at 10 µM was 2.16%.
The figure for `c1cnc(N2CCOC3(CCN(CC4CCOC4)CC3)C2)nc1` (stereo unspecified) is -0.777%; for `Cc1nnc(NC(=O)CN(C)C2CCCN(c3cccnn3)C2)s1` (stereo unspecified) it is -5.64%; for `CCc1cnc(C)nc1N1CCN(C(N)=O)CC1` it is -46.3%.
The figure for `O=C1NCCCCC1Sc1nnc(N2CCCC2)n1C1CC1` (stereo unspecified) is 1.4%; for `COCCN(Cc1coc(-c2cccc(Cl)c2)n1)C1CC1` it is 3.92%; for `Cc1ccc(-c2cc(CS(=O)(=O)NC3CCCNC3=O)on2)cc1` (stereo unspecified) it is -172%.
`Cc1nc(C)n(C2CCCN(C(=O)c3ccc(F)cc3F)C2)n1` (stereo unspecified): the cytotoxicity at 10 µM was -2.9%.
With `O=C(Cn1cccn1)N(CCO)CCSc1ccc(Cl)cc1` the figure was 0.513%; with `Cc1cc(CN(C)C(=O)CN2CC3(CCNCC3)OC2=O)n(C)n1`, 9.81%.
With `O=C1CC2(CCN(C(=O)c3ccc4c(c3)CCCO4)C2)C(=O)N1` (stereo unspecified) the figure was 3.67%; with `c1cc(CN2CCC3(CC2)COC(COCC2CC2)C3)ccn1` (stereo unspecified), -0.443%.
The figure for `NC(=O)C(NC1CCN(CC2CCCCC2)CC1)c1ccc(F)cc1` (stereo unspecified) is -5.14%; for `CCCS(=O)(=O)NCCn1ccc(-c2cccs2)n1` it is 5.55%.
For `COC(=O)NC1(C(=O)NCc2ccc(-c3ccn[nH]3)cc2)CCCC1`, the cytotoxicity at 10 µM was -7.65%.
Turning to `CCc1ccc(OCCn2cccn2)cc1`, the cytotoxicity at 10 µM was found to be 8.95%.
With `CC(=O)c1ccc(CN2C[C@@H](CN3CCC(O)CC3)[C@@H](CO)C2)cc1` the figure was 9.99%; with `CN(CC(=O)N1CCC(N(C)c2ccccc2)CC1)c1cnccn1`, -6.6%; with `COc1c(CNCCC(=O)Nc2cccc(C)n2)c(C(C)C)nn1C`, -1.17%.
